Source: ChEMBL document CHEMBL2176930, “Structure-based design of novel inhibitors of the MDM2-p53 interaction” (J Med Chem, 2012)
pIC50: −log10 of the molar value. Calls of active or inactive are those of the source. The calls are words filed in the database; no cut-off is given here.

What was measured:
[1] = target: T1, Tumour suppressor p53/oncoprotein Mdm2 (Homo sapiens, UniProt Q00987); format: protein assay
[2] = target: T1, Tumour suppressor p53/oncoprotein Mdm2; format: protein assay; remark: listed apart in the source
SJSA-1 [3] = test: cells; conditions: Homo sapiens, SJSA-1, 72 h
CYP3A4 [4] = target: T2, CYP3A4 (Homo sapiens, UniProt P08684); test: Time dependent inhibition of human CYP3A4 assessed as residual activity at 10 uM after 15 mins relative to control; format: ADME; conditions: read-out: Activity
T2 sequence (P08684 whole entry): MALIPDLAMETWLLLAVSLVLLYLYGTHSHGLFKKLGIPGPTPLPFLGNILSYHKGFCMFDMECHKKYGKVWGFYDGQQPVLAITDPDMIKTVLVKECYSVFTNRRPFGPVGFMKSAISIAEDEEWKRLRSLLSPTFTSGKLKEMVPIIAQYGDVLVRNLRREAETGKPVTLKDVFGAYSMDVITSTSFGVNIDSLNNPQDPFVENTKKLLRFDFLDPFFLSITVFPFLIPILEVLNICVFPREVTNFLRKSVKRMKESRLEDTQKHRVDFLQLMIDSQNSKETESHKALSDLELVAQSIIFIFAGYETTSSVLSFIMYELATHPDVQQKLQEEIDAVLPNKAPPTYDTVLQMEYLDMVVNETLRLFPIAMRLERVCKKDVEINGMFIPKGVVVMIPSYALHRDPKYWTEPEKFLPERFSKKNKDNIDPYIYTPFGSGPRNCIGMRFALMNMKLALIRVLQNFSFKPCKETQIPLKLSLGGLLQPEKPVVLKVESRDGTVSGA

CYP3A4 [5] = target: T2, CYP3A4; test: Inhibition of human CYP3A4 at 3 uM; format: ADME
PXR (NR1I2) = target: T3, PXR (NR1I2) (Homo sapiens, UniProt O75469); test: Activation of human PXR at 2 uM relative to control; conditions: read-out: Activity
T3 sequence (O75469 whole entry): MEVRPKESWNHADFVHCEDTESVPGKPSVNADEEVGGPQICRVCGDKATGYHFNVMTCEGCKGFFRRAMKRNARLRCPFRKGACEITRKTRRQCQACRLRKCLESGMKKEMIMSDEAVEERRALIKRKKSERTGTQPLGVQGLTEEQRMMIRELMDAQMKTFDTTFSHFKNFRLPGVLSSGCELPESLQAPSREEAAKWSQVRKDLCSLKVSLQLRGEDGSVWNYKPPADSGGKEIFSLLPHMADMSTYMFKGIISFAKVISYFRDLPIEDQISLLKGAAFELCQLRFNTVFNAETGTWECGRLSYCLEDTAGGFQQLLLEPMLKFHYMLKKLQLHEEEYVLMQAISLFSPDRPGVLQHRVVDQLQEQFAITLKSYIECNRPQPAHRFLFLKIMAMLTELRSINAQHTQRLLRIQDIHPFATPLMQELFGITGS

[6] = Plasma clearance in mouse; format: ADME, organism-based
[7] = Volume of distribution at steady state in mouse; format: ADME, organism-based; conditions: in vivo, read-out: Vdss
[8] = Plasma clearance in rat; format: ADME, organism-based
[9] = Oral bioavailability in rat; format: ADME, organism-based; conditions: in vivo
SJSA-1 [10] = test: animal or person; conditions: Mus musculus, SJSA-1, po, 336 h
[11] = Intrinsic clearance in human hepatocytes assessed per million cells; format: ADME, cell-based, Hepatocyte; conditions: read-out: CLH
SJSA-1 [12] = test: Antitumor activity against human SJSA1 cells xenografted in po dosed athymic nude mouse assessed as tumor growth inhibition administered qd after 14 days
[13] = Volume of distribution at steady state in rat; format: ADME, organism-based; conditions: in vivo, read-out: Vdss
HCT-116 = test: Induction of p21 mRNA expression in p53 deficient human HCT116 cells after 7 hrs by RT-PCR analysis; format: functional, cell-based
Outline: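 HCT116 p53−/− cells exposed to compound for 7 h. Total RNA extracted and p21 mRNA quantified by quantitative RT-PCR.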

SJSA-1 [14] = test: animal or person; conditions: Mus musculus, SJSA-1, po, 336 h, read-out: TGI
Mus musculus [15] = test: Activity at p53 in human SJSA1 cells xenografted po dosed mouse assessed as induction of p21 mRNA expression administered once measured after 6 hrs by RT-PCR analysis; conditions: SJSA-1
[16] = Oral bioavailability in mouse; format: ADME, organism-based; conditions: in vivo
Mus musculus [17] = test: Activity at p53 in human SJSA1 cells xenografted po dosed mouse assessed as induction of p21 mRNA expression administered qd for 4 days by RT-PCR analysis relative to control; format: functional, organism-based; conditions: SJSA-1
Outline: (§1)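 Female athymic nude mice carrying subcutaneous SJSA-1 tumours (5 × 10^6 cells implanted; dosing at ∼175 mm3). Oral dosing q.d. for 4 days. Tumours were snap-frozen and p21 mRNA measured by quantitative RT-PCR. Reported as mean fold induction over vehicle tumours, with SEM.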

SJSA-1 [18] = test: Antitumor activity against human SJSA1 cells xenografted in po dosed mouse assessed as tumor growth inhibition administered bid measured twice per weak; format: functional, organism-based
Outline: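 Female athymic nude mice implanted subcutaneously with 5 × 10^6 SJSA-1 cells. Vehicle or compound at 25, 50, 75 or 100 mg/kg b.i.d. by oral gavage, starting on day 10 at ∼200 mm3 tumours (n = 10/group). Tumour size and body weight measured twice weekly; mean tumour volume ± SEM.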

Mus musculus [19] = test: Activity at p53 in human SJSA1 cells xenografted mouse assessed as induction of p21 mRNA expression at 150 mg/kg, qd for 4 days by RT-PCR analysis; format: functional, organism-based; set-up: dose 150 mg/kg; conditions: SJSA-1
Outline: as §1

[20] = Volume of distribution in cynomolgus monkey; format: ADME, organism-based, Macaca fascicularis; conditions: in vivo
SJSA-1 [21] = test: Antitumor activity against human SJSA1 cells xenografted in athymic nude mouse assessed as tumor growth regression at 150 mg/kg, po qd for 14 days; format: functional, organism-based; set-up: dose 150 mg/kg

T1 sequence (P04637 whole entry): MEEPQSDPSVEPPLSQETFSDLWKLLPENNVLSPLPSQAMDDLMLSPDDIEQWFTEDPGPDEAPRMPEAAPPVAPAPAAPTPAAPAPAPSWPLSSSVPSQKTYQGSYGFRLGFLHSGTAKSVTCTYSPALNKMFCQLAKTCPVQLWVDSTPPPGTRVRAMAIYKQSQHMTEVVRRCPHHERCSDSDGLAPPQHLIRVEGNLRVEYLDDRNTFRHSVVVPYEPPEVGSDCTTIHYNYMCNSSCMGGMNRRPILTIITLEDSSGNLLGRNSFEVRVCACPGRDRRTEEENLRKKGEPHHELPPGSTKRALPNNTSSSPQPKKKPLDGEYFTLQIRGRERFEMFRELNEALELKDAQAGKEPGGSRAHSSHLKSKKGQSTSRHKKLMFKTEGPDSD
T1 sequence (Q00987 whole entry): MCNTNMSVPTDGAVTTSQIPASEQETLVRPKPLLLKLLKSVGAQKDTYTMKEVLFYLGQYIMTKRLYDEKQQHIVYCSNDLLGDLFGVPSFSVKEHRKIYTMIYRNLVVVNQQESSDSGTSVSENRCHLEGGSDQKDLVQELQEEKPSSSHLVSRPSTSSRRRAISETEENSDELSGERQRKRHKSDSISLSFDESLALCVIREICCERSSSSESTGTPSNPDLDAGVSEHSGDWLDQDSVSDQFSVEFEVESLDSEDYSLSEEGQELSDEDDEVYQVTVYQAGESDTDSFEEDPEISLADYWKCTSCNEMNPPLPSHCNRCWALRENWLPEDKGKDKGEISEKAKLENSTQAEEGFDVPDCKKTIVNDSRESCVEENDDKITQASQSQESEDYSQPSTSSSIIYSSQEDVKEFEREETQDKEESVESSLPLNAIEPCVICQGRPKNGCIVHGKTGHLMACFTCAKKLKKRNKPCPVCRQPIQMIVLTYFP

Row | SMILES | pIC50 [1] | pIC50 [2] | also measured
1 | C=CC[C@H]1C[C@H](c2cccc(Cl)c2)[C@@H](c2ccc(Cl)cc2)N(CC2CC2)C1=O | < 4.52 | 5.19 | –
2 | CC[C@@H](C(=O)OC(C)(C)C)N1C(=O)[C@@](C)(Cc2nnn[nH]2)C[C@H](c2cccc(Cl)c2)[C@H]1c1ccc(Cl)cc1 | 8.05 | 9.05 | pIC50 (SJSA-1 [3]): 6.77; activity at 0.25 h, 10 µM (CYP3A4 [4]): 30%; inhibition at 3 µM (CYP3A4 [5]): 80%; activity at 2 µM (PXR (NR1I2)): 65%
3 | CC[C@@H](C(=O)OC(C)(C)C)N1C(=O)[C@@](C)(CC(=O)O)C[C@H](c2cccc(Cl)c2)[C@H]1c1ccc(Cl)cc1 | – | – | clearance [6]: 25 mL/min/kg; Vd [7]: 1.3 L/kg; clearance [8]: 45 mL/min/kg; bioavailability [9]: 77%; ED50 (SJSA-1 [10]): 118 mg/kg; hepatocyte CLint [11]: 26 µL/min/1e6 cells; activity at 0.25 h, 10 µM (CYP3A4 [4]): 77%; inhibition at 3 µM (CYP3A4 [5]): 40%; TGI (SJSA-1 [12]): Dose-dependent effect; Vd [13]: 1.5 L/kg; Activity (HCT-116): inactive; inhibition in vivo at 200 mg/kg (SJSA-1 [14]): 91%; Activity (Mus musculus [15]): Dose-dependent effect; bioavailability [16]: 36%; activity at 2 µM (PXR (NR1I2)): 27%
4 | CC[C@@H]([C@H](C)O)N1C(=O)[C@@](C)(CC(=O)O)C[C@H](c2cccc(Cl)c2)[C@H]1c1ccc(Cl)cc1 | – | – | Activity (Mus musculus [17]): Dose-dependent effect; Activity (SJSA-1 [18]): Dose-dependent effect; Vd [7]: 5.2 L/kg; Activity (Mus musculus [19]): Dose-dependent effect; ED50 (SJSA-1 [10]): 78 mg/kg; Vd [20]: 6.2 L/kg; Vd [13]: 12 L/kg; Activity (SJSA-1 [21]): Active
5 | O=C1CC[C@H](c2cccc(Cl)c2)[C@@H](c2ccc(Cl)cc2)N1 (racemic) | < 4.52 | 5.00 | –
6 | CCCCN1C(=O)CC[C@H](c2cccc(Cl)c2)[C@H]1c1ccc(Cl)cc1 (racemic) | < 4.52 | 5.57 | –
7 | O=C(O)CC[C@H]1C[C@H](c2cccc(Cl)c2)[C@@H](c2ccc(Cl)cc2)N(CC2CC2)C1=O | 5.18 | 6.24 | –
8 | COC(=O)CN1C(=O)CC[C@H](c2cccc(Cl)c2)[C@H]1c1ccc(Cl)cc1 (racemic) | < 4.52 | 5.26 | –
9 | CCC[C@@H](C(=O)OCC)N1C(=O)CC[C@H](c2cccc(Cl)c2)[C@H]1c1ccc(Cl)cc1 (racemic) | < 4.52 | 5.85 | –
10 | CCOC(=O)[C@H](CC)N1C(=O)CC[C@H](c2cccc(Cl)c2)[C@H]1c1ccc(Cl)cc1 (racemic) | 4.73 | 6.03 | –
11 | O=C1CC[C@@H](c2cccc(Cl)c2)[C@H](c2ccc(Cl)cc2)N1CC1CC1 | < 4.52 | < 4.52 | –
12 | O=C(O)CC[C@@H]1C[C@H](c2cccc(Cl)c2)[C@@H](c2ccc(Cl)cc2)N(CC2CC2)C1=O | 5.18 | 6.47 | –
13 | CCOC(=O)[C@@H](CC)N1C(=O)CC[C@H](c2cccc(Cl)c2)[C@H]1c1ccc(Cl)cc1 (racemic) | < 4.52 | 5.46 | –
14 | O=C1CC[C@H](c2cccc(Cl)c2)[C@@H](c2ccc(Cl)cc2)N1CC1CC1 | < 4.52 | 6.09 | –
15 | N#CC[C@H]1C[C@H](c2cccc(Cl)c2)[C@@H](c2ccc(Cl)cc2)N(CC2CC2)C1=O | < 4.52 | 5.63 | –
16 | CCCN1C(=O)CC[C@H](c2cccc(Cl)c2)[C@H]1c1ccc(Cl)cc1 (racemic) | < 4.52 | 5.72 | –
17 | O=C1CC[C@H](c2cccc(Cl)c2)[C@@H](c2ccc(Cl)cc2)N1CC1CC1 (racemic) | – | 5.82 | –
18 | O=C1CC[C@H](c2cccc(Cl)c2)[C@@H](c2ccc(Cl)cc2)N1Cc1ccccc1 (racemic) | < 4.52 | 5.27 | –
19 | CC[C@@H](C(=O)OC(C)(C)C)N1C(=O)[C@@H](Cc2nnn[nH]2)C[C@H](c2cccc(Cl)c2)[C@H]1c1ccc(Cl)cc1 | 7.69 | 8.74 | pIC50 (SJSA-1 [3]): 6.51
20 | CCC(CC)N1C(=O)[C@@](C)(CC(=O)O)C[C@H](c2cccc(Cl)c2)[C@H]1c1ccc(Cl)cc1 | – | – | pIC50 (SJSA-1 [3]): 6.27
21 | CCOC(=O)[C@H](C)N1C(=O)CC[C@H](c2cccc(Cl)c2)[C@H]1c1ccc(Cl)cc1 (racemic) | < 4.52 | 5.77 | –
22 | CC(C)CN1C(=O)CC[C@H](c2cccc(Cl)c2)[C@H]1c1ccc(Cl)cc1 (racemic) | < 4.52 | 5.64 | –
